Source: ChEMBL document CHEMBL1148114, “New antiinfective and human 5-HT2 receptor binding natural and semisynthetic compounds from the Jamaican sponge Smenospongia aurea” (J Nat Prod, 2002)
In brackets after ≈: the same amount, converted by molar mass. Activity calls are given as the source filed them. The calls are words filed in the database; no cut-off is given here.

Key:
Plasmodium falciparum = experiment: Antimalarial activity against Plasmodium falciparum D6; format: functional, organism-based
Vero = experiment: Cytotoxicity against african green monkey Vero cells at 4.76 ug/mL; format: cell-based; conditions: chlorocebus sabaeus
Procedure, shortened: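 Vero (African green monkey kidney) cells exposed to compound at 4.76 µg/mL to assess cytotoxicity.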

[1] = test system: Mycobacterium tuberculosis; experiment: Antitubercular activity against Mycobacterium tuberculosis H37Rv at 6.25 ug/mL; format: functional
[2] = test system: Mycobacterium tuberculosis; experiment: Antitubercular activity against Mycobacterium tuberculosis H37Rv; format: functional; conditions: for MIC: Mycobacterium tuberculosis, H37Rv
Homo sapiens = species: Homo sapiens; experiment: Displacement of [3H]methylspiperone form human cloned dopamine 4.2 receptor
[3] = Selectivity index, ratio of IC50 for african green monkey (Cercopithecus aethiops) Vero cells to IC50 for Plasmodium falciparum D6; format: toxicity, cell-based; conditions: read-out: Selectivity Index
Plasmepsin II [4] = target: T1, Plasmepsin II (Plasmodium falciparum, UniProt P46925); experiment: Inhibition of Plasmodium falciparum plasmepsin-2 by FRET assay
Plasmepsin II [5] = target: T1, Plasmepsin II; experiment: Inhibition of Plasmodium falciparum plasmepsin-2 by fluorescence polarization assay
[6] = target: T2, 5-hydroxytryptamine receptor 2A (Homo sapiens, UniProt P28223); experiment: Displacement of [3H]methylspiperone form human cloned 5HT2A receptor expressed in african green monkey COS7 cells by scintillation spectroscopy; format: cell-based, COS-7
Procedure, shortened: (§1)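 Transiently CaPO4-transfected COS-7 membranes carrying human 5-HT2A ([3H]methylspiperone) or 5-HT2C ([3H]mesulergine); equilibrium competition in 50 mM Tris pH 7.4, 2 h at 25 °C; nonspecific binding with 10 µM mianserin; filtration on PEI-treated GF/C, scintillation counting. Compounds from 10 mM DMSO stock diluted ≥1:100. Triplicate points, three experiments; Ki via Cheng-Prusoff, geometric means.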

[7] = target: T3, 5-hydroxytryptamine receptor 2C (Homo sapiens, UniProt P28335); experiment: Displacement of [3H]mesulergine form human cloned 5HT2C receptor expressed in african green monkey COS7 cells by scintillation spectroscopy; format: cell-based, COS-7; procedure, shortened: as §1
T3 sequence (P28335 whole entry): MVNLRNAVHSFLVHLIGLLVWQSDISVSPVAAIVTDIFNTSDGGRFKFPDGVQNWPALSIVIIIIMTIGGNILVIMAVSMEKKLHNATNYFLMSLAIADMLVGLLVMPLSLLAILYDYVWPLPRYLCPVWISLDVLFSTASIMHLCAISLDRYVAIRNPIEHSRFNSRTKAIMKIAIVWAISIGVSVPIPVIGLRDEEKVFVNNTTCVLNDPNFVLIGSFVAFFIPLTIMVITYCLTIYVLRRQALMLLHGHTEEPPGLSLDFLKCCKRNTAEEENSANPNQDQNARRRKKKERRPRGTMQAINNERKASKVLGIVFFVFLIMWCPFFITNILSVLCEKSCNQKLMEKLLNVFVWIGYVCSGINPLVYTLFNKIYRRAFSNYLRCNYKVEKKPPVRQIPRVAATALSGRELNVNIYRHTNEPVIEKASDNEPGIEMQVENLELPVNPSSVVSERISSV

[8] = target: T2, 5-hydroxytryptamine receptor 2A; experiment: Displacement of [3H]methylspiperone form human cloned 5HT2A receptor expressed in african green monkey COS7 cells at 30 uM by scintillation spectroscopy; format: cell-based; conditions: cos-7
Procedure, shortened: (§2)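 Single-point competition on transfected COS-7 membranes (human 5-HT2A with [3H]methylspiperone; 5-HT2C with [3H]mesulergine), 50 mM Tris pH 7.4, 2 h at 25 °C; 10 µM mianserin defines nonspecific binding; filter-bound radioactivity counted by scintillation. DMSO stock 10 mM, diluted at least 1:100 in assay.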

[9] = target: T3, 5-hydroxytryptamine receptor 2C; experiment: Displacement of [3H]mesulergine form human cloned 5HT2C receptor expressed in african green monkey COS7 cells at 30 uM by scintillation spectroscopy; format: cell-based; conditions: cos-7; procedure, shortened: as §2
[10] = Plasmodium falciparum, D6, read-out: IC50

T2 sequence (P28223 whole entry): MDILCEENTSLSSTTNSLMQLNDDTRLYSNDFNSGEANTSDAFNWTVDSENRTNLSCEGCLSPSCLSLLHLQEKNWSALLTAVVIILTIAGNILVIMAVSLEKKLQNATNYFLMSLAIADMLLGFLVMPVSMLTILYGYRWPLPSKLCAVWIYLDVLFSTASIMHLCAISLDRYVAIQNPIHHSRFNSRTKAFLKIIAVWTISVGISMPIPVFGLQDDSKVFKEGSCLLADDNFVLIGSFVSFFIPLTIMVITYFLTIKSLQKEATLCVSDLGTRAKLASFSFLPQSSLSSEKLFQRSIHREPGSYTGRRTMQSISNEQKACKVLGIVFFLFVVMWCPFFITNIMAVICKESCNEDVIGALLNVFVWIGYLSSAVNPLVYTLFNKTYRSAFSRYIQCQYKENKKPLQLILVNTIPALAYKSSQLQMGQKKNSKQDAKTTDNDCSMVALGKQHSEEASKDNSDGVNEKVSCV
T1 sequence (P46925 whole entry): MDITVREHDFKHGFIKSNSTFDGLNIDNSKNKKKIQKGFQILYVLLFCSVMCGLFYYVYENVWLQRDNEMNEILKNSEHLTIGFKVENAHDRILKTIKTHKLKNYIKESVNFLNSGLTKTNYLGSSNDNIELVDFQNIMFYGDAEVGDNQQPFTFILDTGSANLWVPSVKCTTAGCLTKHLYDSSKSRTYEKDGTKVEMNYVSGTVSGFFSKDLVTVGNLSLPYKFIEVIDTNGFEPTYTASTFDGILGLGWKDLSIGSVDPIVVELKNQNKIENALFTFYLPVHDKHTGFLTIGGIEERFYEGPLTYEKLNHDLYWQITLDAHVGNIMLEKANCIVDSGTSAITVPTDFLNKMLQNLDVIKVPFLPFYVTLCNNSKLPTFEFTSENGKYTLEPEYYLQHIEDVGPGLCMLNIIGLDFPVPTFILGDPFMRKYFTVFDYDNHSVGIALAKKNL

Row | SMILES | IC50 (Plasmodium falciparum) | Activity (Vero) | inhibition at 6.25 µg/mL [1] | inhibition (INH) [2] | MIC [2] | Activity (Homo sapiens) | IC50 (Plasmodium falciparum; [10]) | selectivity ratio [3] | IC50 (Plasmepsin II [4]) | IC50 (Plasmepsin II [5]) | Ki [6] | inhibition ([6]; COS-7, concentration not given here) | Ki [7] | Ki [8] | Ki [9]
1 | C[C@H]1CC[C@H]2C(C)(C)CCC[C@]23Oc2ccc(O)cc2C[C@]13C [AUREOL] | Not Active | Non-toxic | 31% | 31% | > 6.25 µg/mL | inactive | – | – | – | – | – | – | – | – | –
2 | CN1C(=N)N/C(=C/c2c[nH]c3cc(Br)ccc23)C1=O | – | Non-toxic | – | – | – | inactive | 1.1 µg/mL (≈ 3.45 µM) | > 4.3 | 53 µM | 66 µM | > 100000 nM | 10% | 2300 nM | – | –
3 | C/N=C1\NC(=O)/C(=C\c2c[nH]c3ccccc23)N1C [ISOPLYSIN A] | – | Non-toxic | – | – | – | inactive | 0.97 µg/mL (≈ 3.81 µM) | > 4.9 | – | – | – | – | – | Not Active | Not Active
4 | C[C@H]1CC[C@H]2C(C)(C)CCC[C@]23Oc2ccc(OC(=S)N(C)C)cc2C[C@]13C | – | Non-toxic | 100% | 100% | < 6.25 µg/mL | inactive | 0.087 µg/mL (≈ 0.217 µM) | > 55 | – | – | – | – | – | – | –
5 | CC(=O)Oc1ccc2c(c1)C[C@]1(C)[C@@H](C)CC[C@H]3C(C)(C)CCC[C@]31O2 [AUREOL ACETATE] | Not Active | Non-toxic | 34% | – | – | inactive | – | – | – | – | – | – | – | – | –
6 | C[C@H]1CC[C@H]2C(C)(C)CCC[C@]23Oc2ccc(O)c(Cl)c2C[C@]13C | – | Non-toxic | 38% | – | – | inactive | 3.4 µg/mL (≈ 9.74 µM) | > 1.4 | – | – | – | – | – | – | –
7 | CN1C(=N)N/C(=C/c2c[nH]c3ccccc23)C1=O | Not Active | Non-toxic | – | – | – | inactive | – | – | – | – | – | – | – | Not Active | Not Active
8 | O=C1C(=O)c2[nH]cc3c2C(=C1Br)NCC3 [MAKALUVAMINE O] | – | Non-toxic | – | – | – | inactive | 0.94 µg/mL (≈ 3.52 µM) | > 5.1 | – | – | – | – | – | Not Active | Not Active
9 | C/N=C1\N(C)C(=O)/C(=C\c2c[nH]c3ccccc23)N1C [METHYLAPLYSINOPSIN] | Not Active | Non-toxic | – | – | – | inactive | – | – | – | – | – | – | – | Not Active | Not Active
10 | CN1C(=N)N(C)/C(=C/c2c[nH]c3cc(Br)ccc23)C1=O | – | Non-toxic | – | – | – | inactive | 0.34 µg/mL (≈ 1.02 µM) | > 14 | – | – | 2000 nM | – | 330 nM | – | –
11 | CC/N=C1\N(C)C(=O)/C(=C\c2c[nH]c3ccccc23)N1C | Not Active | Non-toxic | – | – | – | inactive | – | – | – | – | 1700 nM | – | 3500 nM | – | –
12 | COc1ccc2c(c1)C[C@]1(C)[C@@H](C)CC[C@H]3C(C)(C)CCC[C@]31O2 | Not Active | Non-toxic | 53% | – | – | inactive | – | – | – | – | – | – | – | – | –
